Each structure is given as a SMILES string. Where “and” joins values, the source holds several entries; their conditions need not be identical. Equal values may be shown once. Some results are limits rather than exact numbers.

Assay [1] concerns the target T1, D(2) dopamine receptor (Homo sapiens, UniProt P14416). Nature of the assay: Displacement of [3H]-sulpiride from human D2 receptor expressed in HEK293 cells at 100 nM after 150 mins by liquid scintillation counting method relative to control. It counts as cell-based. A general note: Displacement assays read how much labelled ligand stays bound in the presence of the test substance.

The target of assay [2] is T2, D(3) dopamine receptor (Homo sapiens, UniProt P35462). Put plainly: Agonist activity at human D3 receptor expressed in HEK293 cells assessed as inhibition of forskolin-induced cAMP accumulation after 4 hrs by luciferase reporter gene assay. It counts as functional, cell-based. In general terms: Changes in cAMP serve as a functional read-out for many G protein-coupled receptors.

The target in assay [3] is T2, D(3) dopamine receptor. Put plainly: Potency index, ratio of N-(4-(4-(2,4-dichlorophenyl)piperazin-1-yl)butyl)-1H-indole-2-carboxamide hydrochloride Ki to compound Ki for displacement of [3H]-sulpiride from human D3 receptor expressed in HEK293 cells. It counts as cell-based.
For assay [4], the target named is T1, D(2) dopamine receptor. Put plainly: Displacement of [3H]-sulpiride from human D2 receptor expressed in HEK293 cells after 150 mins by liquid scintillation counting method. It counts as cell-based. Summed up:
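HEK 293 cells transfected with D2R plasmid, cultured in MEM without then with fetal bovine serum (4 h, 24 h). Seeded overnight, then intact cells incubated with [3H]-sulpiride (2.2 nM) plus compounds for 150 min at 4 °C. Cells were rinsed in ice-cold MEM, lysed in 1% SDS, and counted by liquid scintillation. IC50 from nonlinear dose-response fit; Ki by Cheng-Prusoff.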

The target of assay [5] is T2, D(3) dopamine receptor. Nature of the assay: Potency index, ratio of quinpirole EC50 to compound EC50 for agonist activity at human D3 receptor expressed in HEK293 cells. It counts as functional, cell-based.
A further assay is filed under the species Homo sapiens. Put plainly: Selectivity ratio of Ki for human D2 receptor expressed in HEK293 cells to Ki for human D3 receptor expressed in HEK293 cells. It counts as cell-based.
The target in assay [6] is T2, D(3) dopamine receptor. Put plainly: Displacement of [3H]-sulpiride from human D3 receptor expressed in HEK293 cells after 150 mins by liquid scintillation counting method. It counts as cell-based.
The target in assay [7] is T1, D(2) dopamine receptor. Nature of the assay: Displacement of [3H]-sulpiride from human D2 receptor expressed in HEK293 cells at 30 uM after 150 mins by liquid scintillation counting method relative to control. It counts as cell-based. Summed up:
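HEK 293 cells transiently transfected with D2R plasmid, kept in serum-free MEM for 4 h and then serum-containing MEM for 24 h, seeded and left overnight. Whole cells were incubated with 2.2 nM [3H]-sulpiride plus test compound for 150 min at 4 °C, rinsed with ice-cold MEM, and lysed in 1% SDS. Bound radioactivity was read by liquid scintillation counting.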

T2 sequence (P35462 whole entry): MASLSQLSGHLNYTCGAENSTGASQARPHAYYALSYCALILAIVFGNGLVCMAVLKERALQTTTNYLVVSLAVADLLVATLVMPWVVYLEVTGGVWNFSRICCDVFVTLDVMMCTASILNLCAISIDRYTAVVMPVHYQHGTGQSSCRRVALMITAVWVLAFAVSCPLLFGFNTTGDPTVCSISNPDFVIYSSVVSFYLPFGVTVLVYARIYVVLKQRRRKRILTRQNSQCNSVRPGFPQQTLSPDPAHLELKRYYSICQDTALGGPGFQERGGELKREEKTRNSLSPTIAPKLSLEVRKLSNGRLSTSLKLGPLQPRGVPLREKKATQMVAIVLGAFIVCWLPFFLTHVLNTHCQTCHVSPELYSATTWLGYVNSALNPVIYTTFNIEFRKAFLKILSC
T1 sequence (P14416 whole entry): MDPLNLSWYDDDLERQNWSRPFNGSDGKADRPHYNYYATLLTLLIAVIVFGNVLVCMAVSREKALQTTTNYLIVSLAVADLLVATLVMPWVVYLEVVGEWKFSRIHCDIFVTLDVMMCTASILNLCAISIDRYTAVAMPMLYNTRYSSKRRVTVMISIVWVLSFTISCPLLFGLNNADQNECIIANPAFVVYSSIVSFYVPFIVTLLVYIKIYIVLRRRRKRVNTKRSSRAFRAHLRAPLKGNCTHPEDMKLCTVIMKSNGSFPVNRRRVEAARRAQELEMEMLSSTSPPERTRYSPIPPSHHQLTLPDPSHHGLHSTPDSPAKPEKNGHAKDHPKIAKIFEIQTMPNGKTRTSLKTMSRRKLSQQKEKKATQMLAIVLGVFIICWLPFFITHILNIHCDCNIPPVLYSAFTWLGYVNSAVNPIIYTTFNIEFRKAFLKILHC

Consider `CCN1CCCC1CNC(=O)c1cc(S(N)(=O)=O)ccc1OC` (configuration not stated), for which the inhibition (in general, the drop in the measured response relative to a control, in per cent) at D(2) dopamine receptor [1] was 92.2%. The same measure, in the same setting: next, `O=C1c2ccccc2C(=O)N1CCCCN1CCN(c2ccccc2Cl)CC1`: 28.7%.

Consider `O=C1c2ccccc2C(=O)N1CCCCN1CCN(c2cccc(F)c2F)CC1`, for which the concentration giving a half-maximal response (EC50) (in general, the concentration at which the effect is half-maximal) on D(3) dopamine receptor [2] came to 0.00048 nM. In addition, the Ratio Ki at D(3) dopamine receptor [3] came out at 21; in the assay filed under Homo sapiens, 112. Moreover, the inhibition on D(2) dopamine receptor [1] is 17.7%. Besides, the inhibitory constant (Ki) (in general, the equilibrium dissociation constant of an inhibitor or competing ligand from its target) at D(2) dopamine receptor [4] stood at 2160 nM; at D(3) dopamine receptor [6], 19.3 nM. Moreover, the Ratio EC50 at D(3) dopamine receptor [5] fell in the range of 199 to 200.

Take `O=C1c2ccccc2C(=O)N1CCCCN1CCN(c2ccc(Cl)cc2F)CC1`: on D(2) dopamine receptor [1], the inhibition is 2.8%. For `O=C1c2ccccc2C(=O)N1CCCCN1CCN(c2ccc(Cl)cc2Cl)CC1`, the inhibition on D(2) dopamine receptor [1] came to 30.2%. As for `O=C(NCCCCN1CCN(c2ccc(Cl)cc2Cl)CC1)c1cc2ccccc2[nH]1`, the inhibition on D(2) dopamine receptor [1] is 22.7%; on D(2) dopamine receptor [7] it was < 50%. The Ki on D(2) dopamine receptor [4] was > 23900 nM. `O=C1c2ccccc2C(=O)N1CCCCN1CCN(c2ccccc2F)CC1`: the inhibition on D(2) dopamine receptor [1] was determined as 31.8%. For `O=C(CCCCN1CCN(c2ccccc2F)CC1)Nc1nc2ccccc2s1`, the Ratio Ki in the assay listed under Homo sapiens stood at 45. On to `O=C1c2ccccc2C(=O)N1CCCCN1CCN(c2ccc(F)cc2)CC1`, for which the inhibition at D(2) dopamine receptor [1] is -6.3%. Regarding `O=C1c2ccccc2C(=O)N1CCCCN1CCC(n2c(=O)[nH]c3cc(Cl)ccc32)CC1`, at D(2) dopamine receptor [1], the inhibition came out at 56.1%. For `O=C1c2ccccc2C(=O)N1CCCCN1CCN(c2cccc(Cl)c2)CC1`, the inhibition at D(2) dopamine receptor [1] was determined as 64.8%.

Take `O=C(NCCCCN1CCN(c2cccc(Cl)c2Cl)CC1)c1cc2ccccc2[nH]1`: on D(3) dopamine receptor [2], the 50% effective concentration (EC50) turned out to be 0.026 nM. For `O=C1c2ccccc2C(=O)N1CCCCN1CCN(c2cc(C(F)(F)F)ccc2F)CC1`, the inhibition at D(2) dopamine receptor [1] is -4.7%.

`COc1ccccc1C1CCN(CCCCN2C(=O)c3ccccc3C2=O)CC1`: at D(2) dopamine receptor [1], the inhibition came out at 92.2%.

Consider `O=C1c2ccccc2C(=O)N1CCCCN1CCN(c2cccc(Cl)c2Cl)CC1`, for which the inhibition on D(2) dopamine receptor [1] stood at 70.3%. Take `O=C1c2ccccc2C(=O)N1CCCCN1CCN(c2cccc(C(F)(F)F)c2)CC1`: the inhibition at D(2) dopamine receptor [1] is 37.9% and 44%. As for `O=C1c2ccccc2C(=O)N1CCCCN1CCN(c2ccc(F)cc2F)CC1`, the inhibition at D(2) dopamine receptor [1] worked out at 4.8%.

As to `O=C1c2ccccc2C(=O)N1CCCCN1CCN(c2c(F)cccc2F)CC1`, at D(2) dopamine receptor [1], the inhibition amounted to 10.3%. As for `O=C(CCCCN1CCN(c2ccc(Cl)cc2Cl)CC1)Nc1nc2ccccc2s1`, in the assay filed under Homo sapiens, the Ratio Ki came to 63.8.
